Assay outcomes (PubChem BioAssay)
Only a sample is shown.
HKDC1 act: increases human hexokinase HKDC1 activity; Q2TB90; recombinant HKDC1, G6PDH/diaphorase resazurin fluorescence; hits give low values; activity change, negative = activation, % at 20 µM; actives 0.056% (n = 340,000); AID 493187;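 active = activation of 40% or more at 20 µM, a change of -40% or lower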
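Material – in-house human HKDC1 enzyme, G6PDH and diaphorase coupling enzymes · Input – HKDC1 at 5 µg/mL final · Buffer or medium – pH 8.0 Tris with MgCl2 · Dosing – single compound dose of 20 µM, 1% DMSO final · Incubation – 90 min, room temperature · Technique – resorufin fluorescence from 100 µM resazurin, NADP 1 mM, Ex 525/Em 613 nm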
Large screens that a line does not name were inactive.

Cc1ccccc1OCCCN1C(=O)C(=O)c2cccc(C)c21	none
COc1cc(N=c2ssnc2Cl)cc(OC)c1	HKDC1 act -51
O=C1C=CC2(C=C1)O[C@H](Cc1ccccc1)[C@@H](Cc1ccccc1)O2	none
CCC(=O)OC1(C)C(=O)C2=COC(c3ccc(OC)cc3)=CC2=C(Br)C1=O (stereo not given)	none
N#Cc1ccc(CSc2nnc(NC(=O)c3ccc4ncsc4c3)s2)cc1	none
Cc1ccc(C2=NN=C(NC(=O)CSc3nncn3C)SC2)cc1	HKDC1 act -143.8
CC(=O)Nc1ccc(C2=NNC(=Nc3cccc(S(=O)(=O)N(C)C)c3)SC2)cc1	HKDC1 act -284
Cc1nc2sc3c(NCc4ccco4)ncnc3c2c2c1COC(C)(C)C2	none
Cc1cc(C(F)F)n2ncc(C(=O)NCCc3ccc(Cl)cc3)c2n1	none
Cc1ccc(S(=O)(=O)N(C(=O)c2ccco2)c2cc3sc(=O)oc3c3ccccc23)cc1	none
CN(C)C(=O)/C(C#N)=C\c1cc(Br)c(Sc2ccc(Cl)cc2)o1	none
C/C(=N\NC(=O)c1c(C)nc2ccccn12)c1ccc(O)cc1O	HKDC1 act -45.1
CC(=O)c1cc(O)c2ccccc2c1O	none
COc1cccc(OC)c1-c1nn2c(-c3cc(-c4ccccc4)n[nH]3)nnc2s1	none
COP(=O)(OC)c1ccc(NCc2cc(O)ccc2O)cc1	none
O=C(N/N=C/c1ccc[nH]1)c1sc2ccccc2c1Cl	HKDC1 act -41.5
O=C(CCl)N(c1ccc(Cl)cc1)c1c[nH]c2ccccc12	none
Fc1ccc(N=C2NN=C(c3cc(F)ccc3F)CS2)cc1	HKDC1 act -218
Cc1ccc(-n2c3nc(=O)[nH]c(=O)c-3cc3cc([N+](=O)[O-])ccc32)cc1C	none
O=[N+]([O-])c1ccc(Sc2nc3ccccc3o2)c([N+](=O)[O-])c1	none
Cc1c(N=C2C=CC(=O)c3ccccc32)c(=O)n(-c2ccccc2)n1C	none
Oc1ccc2ccccc2c1/C=N/c1nccs1	none
O=C(OCC(=O)N1CCN(C(=O)c2ccco2)CC1)c1cc(-c2ccccc2)nc2ccccc12	none
CN(C)S(=O)(=O)c1cccc(N=C2NN=C(c3ccccc3)CS2)c1	HKDC1 act -281
COc1cc2c(C#N)c(N3CCc4ccccc4C3)nc(N)c2c(N)n1	none
Oc1ccc(O)c(Cc2nc3ccccc3[nH]2)c1	none
O=S(=O)(c1cccc(COc2ccc(Cl)cc2Cl)c1)N1CCOCC1	none
Cc1cc2cc(CCNC(=O)c3cccc([N+](=O)[O-])c3)c(=O)[nH]c2cc1C	none
Cc1cc(C(=O)CCl)c(C)n1CCc1ccc(Cl)cc1	none
O=C1C(Cl)=C(NCCc2ccccc2)C(=O)c2ccccc21	none
O=S(=O)(c1ccc(N=C2NN=C(c3cc(F)ccc3F)CS2)cc1)N1CCOCC1	HKDC1 act -308
COc1ccc(C2=NNC(=Nc3cc(S(=O)(=O)N(C)C)ccc3C)SC2)c(OC)c1	HKDC1 act -125
O=C(Cc1ccc(Cl)cc1Cl)Nc1cccc(S(=O)(=O)Nc2ccccc2F)c1	HKDC1 act -41
CC(=O)C1=C(c2cccc([N+](=O)[O-])c2)N(C(C)=O)n2c(C)nnc2S1	HKDC1 act -308
CC(C)(C)c1ccc(-c2csc(NNC3=NCCCCC3)n2)cc1	HKDC1 act -61.2
CCOC(=O)c1c(NC(=O)CSc2nnnn2-c2ccc(OC)cc2)sc(C)c1C	HKDC1 act -48
Cc1ccc(S(=O)(=O)/N=C2\C=C(Nc3cccc(C(=O)O)c3)C(=O)c3ccccc32)c(C)c1	none
O=C(CNC(=O)/C=C/c1ccco1)N=Nc1c(O)[nH]c2ccccc12	none
O=C(NC1=C(NC2CCS(=O)(=O)C2)C(=O)c2ccccc2C1=O)c1ccccc1 (stereo not given)	none
CC1=NOC(=O)/C1=C\c1ccc(-c2ccc(Br)cc2)o1	none
COc1ccc(CN2CCn3nc(C(=O)NC(C)C)cc3C2=O)cc1	HKDC1 act -75
COc1ccc(N=c2ssnc2Cl)cc1	HKDC1 act -55.2
CCCc1nc2oc3c(NCCOCCO)ncnc3c2c2c1COC(C)(C)C2	none
Cc1ccc(-c2ccc(/C=C3\C(=O)ON=C3c3ccccc3)o2)c([N+](=O)[O-])c1	none
CC(=O)c1ccc(NC(=O)c2ccc3nc(-c4ccco4)c(-c4ccco4)nc3c2)cc1	none
CCOC(=O)c1sc(NC(=O)CSc2nnc(Cc3ccccc3)o2)c(C#N)c1C	HKDC1 act -40.4
O=C1C=C(N2CCOCC2)c2ccccc2C1=O	none
CC(=O)NC1C(=O)N(CCN2CCOCC2)c2ccc(Br)cc21 (stereo not given)	none
O=S(=O)(Nc1ccc(O)c2ccccc12)c1ccc(F)cc1	none
CC(C)CNC(=O)COC(=O)CNC(=O)c1cc(Cl)cc([N+](=O)[O-])c1	HKDC1 act -51.8
CC(C)(C)N=C1NN=C(c2ccc(S(=O)(=O)N3CCCCC3)cc2)CS1	HKDC1 act -67
CCCCNC(=O)c1sc(=S)n2c1[nH]c(=O)c1ccccc12	none
O=C(O)c1ccc(NC2=C(Cl)C(=O)c3ccccc3C2=O)cc1	HKDC1 act -131.3
C[n+]1c(-c2ccccc2)cc2c(=Cc3ccc([N+](=O)[O-])cc3)c3ccccc3n21	none
O=C(O)c1ccccc1-c1ccc(/C=c2\sc3nc4cc(Br)cnc4n3c2=O)o1	none
CCCCC(CC)CN=C(N)NC(N)=NCCCCCCN=C(N)NC(N)=NCC(CC)CCCC (stereo not given)	none
CC(C(=O)O)N1C(=O)/C(=C/C=C/c2ccco2)SC1=S (stereo not given)	none
O=c1cc(O)sc2ccccc12	none
O=C(O)c1ccc(S(=O)(=O)/N=C2\C=C(Nc3ccccc3F)C(=O)c3ccccc32)cc1	none
CC(=NNC(=S)N1CCCCC1)c1cccc(C)n1	HKDC1 act -40
O=C(O)CSc1cc(NS(=O)(=O)c2ccc(Br)cc2)c2ccccc2c1O	none
Cc1ccc(Sc2ccc(/C=C3/C(=O)NN(c4ccccc4)C3=O)o2)cc1	none
COc1ccc(C2=CC3=C(Br)C(=O)C(C)(OC(=O)c4cccs4)C(=O)C3=CO2)cc1 (stereo not given)	none
O=c1cc(O)c2sc(Nc3ccc(F)c(Cl)c3)nc2[nH]1	none
CCOc1ccc2c(ccc(/C=C/c3cc(C)c4cccnc4c3O)[n+]2C)c1	none
CCOC(=O)c1cc(-c2ccc(/C=C3/C(=O)N(c4ccc(C(=O)O)cc4)N=C3C)o2)ccc1Cl	none
O=C(Nc1ccc(Nc2ccncc2)cc1)c1ccc(Nc2ccnc3ccc([N+](=O)[O-])cc23)cc1	none
O=C1C=C(Nc2ccc(F)cc2)c2ccccc2C1=O	none
Cc1cc2nc3ccc(=[N+](C)C)cc-3sc2cc1N	none
O=Cc1[nH]c2ccccc2c1N(C(=O)CCl)c1ccccc1	none
COc1ccc(/C=C/C(=O)NC(=S)NNC(=O)c2cnccn2)cc1	HKDC1 act -40
CC1CCCN(C(=O)COC(=O)c2cc([N+](=O)[O-])ccc2N2CCOCC2)C1 (stereo not given)	none
Cc1[nH]c2ccccc2c1C1=CC(=O)C=CC1=O	none
COc1ccc2c(c1)c(=O)oc1c(C)c(OCc3cc(C(=O)O)oc3C)ccc12	none
COC(=O)CCC(=O)OC1(C)C(=O)C2=CN(Cc3ccccc3)C(c3ccc(OC)cc3)=CC2=C(Br)C1=O (stereo not given)	none
O=C1c2ccc3c4c(ccc(c24)C(=O)N1c1ccc(O)cc1)C(=O)N(c1ccc(O)cc1)C3=O	none
Cc1cc(O)c(C=O)c2c1C(=O)Oc1c(CO)c(O)c3c(c1O2)C(O)OC3=O (stereo not given)	none
